Measurements taken from ChEMBL document CHEMBL5136958, “The development of HEC-866 and its analogues for the treatment of idiopathic pulmonary fibrosis” (RSC Med Chem, 2021).
Each block holds one compound with its values, some of them ahead of it. Active and inactive are the calls of the source. The calls are words filed in the database; no cut-off is given here.

Columns and labels:
HFL1 [1] = assay: Antiproliferative activity against human HFL1 cells assessed as reduction in cell proliferation measured after 24 hrs by CCK-8 assay; format: functional, cell-based; conditions: HFL1, 24 h
Procedure, shortened: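 Human fetal lung fibroblasts (HFL-1); growth inhibition quantified with CCK-8; IC50 averaged from 3 experiments, each in duplicate.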

[2] = Half life in Sprague-Dawley rat model of bleomycin-induced pulmonary fibrosis at 2 mg/kg, iv by LC-MS/MS analysis; format: ADME, organism-based; conditions: in vivo
Procedure, shortened: (§1)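 Male Sprague-Dawley rats with induced pulmonary fibrosis; single i.v. (2.0 mg kg⁻¹) or p.o. (5.0 mg kg⁻¹) administration. Plasma samples stored at −70 °C; the supernatant was analysed by LC-MS/MS for PK parameters.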

[3] = AUClast in Sprague-Dawley rat model of bleomycin-induced pulmonary fibrosis at 2 mg/kg, iv by LC-MS/MS analysis; format: ADME, organism-based; parameters: time 0 - last, dose 2 mg/kg, route iv; conditions: in vivo; procedure, shortened: as §1
[4] = AUC(infinity) in Sprague-Dawley rat model of bleomycin-induced pulmonary fibrosis at 2 mg/kg, iv by LC-MS/MS analysis; format: ADME, organism-based; parameters: time infinity, dose 2 mg/kg, route iv; conditions: in vivo; procedure, shortened: as §1
[5] = Clearance in Sprague-Dawley rat model of bleomycin-induced pulmonary fibrosis at 2 mg/kg, iv by LC-MS/MS analysis; format: ADME, organism-based; conditions: in vivo; procedure, shortened: as §1
[6] = Half life in Sprague-Dawley rat model of bleomycin-induced pulmonary fibrosis at 5 mg/kg, po by LC-MS/MS analysis; format: ADME, organism-based; conditions: in vivo; procedure, shortened: as §1
[7] = AUClast in Sprague-Dawley rat model of bleomycin-induced pulmonary fibrosis at 5 mg/kg, po by LC-MS/MS analysis; format: ADME, organism-based; parameters: time 0 - last, dose 5 mg/kg, route po; conditions: in vivo; procedure, shortened: as §1
[8] = AUC(infinity) in Sprague-Dawley rat model of bleomycin-induced pulmonary fibrosis at 5 mg/kg, po by LC-MS/MS analysis; format: ADME, organism-based; parameters: time infinity, dose 5 mg/kg, route po; conditions: in vivo; procedure, shortened: as §1
[9] = Half life in Sprague-Dawley rat model of bleomycin-induced pulmonary fibrosis at 1 mg/kg, iv by LC-MS/MS analysis; format: ADME, organism-based; conditions: in vivo
[10] = AUClast in Sprague-Dawley rat model of bleomycin-induced pulmonary fibrosis at 1 mg/kg, iv by LC-MS/MS analysis; format: ADME, organism-based; parameters: time 0 - last, dose 1 mg/kg, route iv; conditions: in vivo
[11] = AUC(infinity) in Sprague-Dawley rat model of bleomycin-induced pulmonary fibrosis at 1 mg/kg, iv by LC-MS/MS analysis; format: ADME, organism-based; parameters: time infinity, dose 1 mg/kg, route iv; conditions: in vivo
[12] = Clearance in Sprague-Dawley rat model of bleomycin-induced pulmonary fibrosis at 1 mg/kg, iv by LC-MS/MS analysis; format: ADME, organism-based; conditions: in vivo
[13] = Tmax in Sprague-Dawley rat model of bleomycin-induced pulmonary fibrosis at 5 mg/kg, po by LC-MS/MS analysis; format: ADME, organism-based; conditions: in vivo
Procedure, shortened: (§2)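 Male Sprague-Dawley rats with induced pulmonary fibrosis were dosed 2.0 mg kg⁻¹ i.v. or 5.0 mg kg⁻¹ p.o. Plasma was stored at -70 °C, and the supernatant was analysed by LC-MS/MS.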

[14] = Cmax in Sprague-Dawley rat model of bleomycin-induced pulmonary fibrosis at 5 mg/kg, po by LC-MS/MS analysis; format: ADME, organism-based; parameters: dose 5 mg/kg, route po; conditions: in vivo; procedure, shortened: as §1
[15] = Oral bioavailability in Sprague-Dawley rat model of bleomycin-induced pulmonary fibrosis at 5 mg/kg by LC-MS/MS analysis; format: ADME, organism-based; conditions: in vivo; procedure, shortened: as §2
HFL1 [16] = assay: Antifibrotic activity in TGF-beta1-induced HFL1 cell injury assessed as alpha-SMA expression at 3 mM measured after 48 hrs by Western blot analysis (reference value: 100%); format: functional, Homo sapiens
Procedure, shortened: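 HFL-1 cells stimulated with TGF-β1; α-SMA protein detected by Western blot with anti-α-SMA antibody, normalised to tubulin; mean of n = 3.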

HFL1 [17] = assay: Antifibrotic activity in TGF-beta1-induced HFL1 cell injury assessed as down regulation of collagen 1 mRNA expression at 3 mM measured after 24 hrs by RT-PCR analysis; format: functional, cell-based; conditions: Homo sapiens
Procedure, shortened: (§3)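 TGF-β1-induced HFL-1 cells treated 24 h (test range 0.625–10 μM; comparator 3 mM); collagen 1 and collagen 3 mRNA measured by RT-PCR; mean of n = 3.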

HFL1 [18] = assay: Antifibrotic activity in TGF-beta1-induced HFL1 cell injury assessed as down regulation of collagen 3 mRNA expression at 3 mM measured after 24 hrs by RT-PCR analysis; format: functional, cell-based; conditions: Homo sapiens; procedure, shortened: as §3
[19] = Cmax in Sprague-Dawley rat model of bleomycin-induced pulmonary fibrosis at 2 mg/kg, iv by LC-MS/MS analysis; format: ADME, organism-based; parameters: dose 2 mg/kg, route iv; conditions: in vivo; procedure, shortened: as §1
[20] = Tmax in Sprague-Dawley rat model of bleomycin-induced pulmonary fibrosis at 10 mg/kg, po by LC-MS/MS analysis; format: ADME, organism-based; conditions: in vivo
[21] = Cmax in Sprague-Dawley rat model of bleomycin-induced pulmonary fibrosis at 10 mg/kg, po by LC-MS/MS analysis; format: ADME, organism-based; parameters: dose 10 mg/kg, route po; conditions: in vivo
[22] = Half life in Sprague-Dawley rat model of bleomycin-induced pulmonary fibrosis at 10 mg/kg, po by LC-MS/MS analysis; format: ADME, organism-based; conditions: in vivo
[23] = AUClast in Sprague-Dawley rat model of bleomycin-induced pulmonary fibrosis at 10 mg/kg, po by LC-MS/MS analysis; format: ADME, organism-based; parameters: time 0 - last, dose 10 mg/kg, route po; conditions: in vivo
[24] = AUC(infinity) in Sprague-Dawley rat model of bleomycin-induced pulmonary fibrosis at 10 mg/kg, po by LC-MS/MS analysis; format: ADME, organism-based; parameters: time infinity, dose 10 mg/kg, route po; conditions: in vivo
[25] = Oral bioavailability in Sprague-Dawley rat model of bleomycin-induced pulmonary fibrosis at 10 mg/kg by LC-MS/MS analysis; format: ADME, organism-based; conditions: in vivo
Rattus norvegicus = assay: Antifibrotic activity against bleomycin-induced pulmonary fibrosis in Sprague-Dawley rat assessed as reduction in lung histopathological changes at 100 mg/kg, po administered daily for 1 to 14 days starting from post bleomycin stimulation by H and E staining based assay; format: functional, organism-based; conditions: time 1-14 day
Procedure, shortened: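 Bleomycin-induced lung fibrosis in SD rats; oral dosing daily from day 1 for 14 days; saline for sham and bleomycin groups; comparator 100 mg kg⁻¹ d, test doses 2 and 6 mg kg⁻¹ d; lung pathology assessed by HE histology.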

SMILES: Cc1cc(=O)n(-c2ccc(N3CCC(Cc4ccccc4-c4ccccc4)CC3)c(Cl)c2)c(C)n1
IC50 (HFL1 [1]): 70 µM

half-life [2]: 812 min
AUC(0-t) [3]: 2460 ng·h/mL
AUC(0-inf) [4]: 3220 ng·h/mL
clearance [5]: 10.3 mL/min/kg
half-life [6]: 710 min
AUC(0-t) [7]: 5180 ng·h/mL
AUC(0-inf) [8]: 7080 ng·h/mL
SMILES: Cc1cc(=O)n(-c2ccc(N3CCC(Cc4cccc(C(F)(F)F)c4)CC3)c(Cl)c2)c(C)n1
IC50 (HFL1 [1]): 60 µM

SMILES: Cc1cc(=O)n(-c2ccc(N3CCC(Cc4cccc(F)c4)CC3)nc2)c(C)n1
IC50 (HFL1 [1]): 130 µM

half-life [2]: 652 min
AUC(0-t) [3]: 898 ng·h/mL
AUC(0-inf) [4]: 1060 ng·h/mL
clearance [5]: 15.8 mL/min/kg
half-life [6]: 576 min
AUC(0-t) [7]: 1750 ng·h/mL
AUC(0-inf) [8]: 2030 ng·h/mL
SMILES: Cc1cc(=O)n(-c2ccc(N3CCC(Cc4cccc(Cl)c4)CC3)c(Cl)c2)c(C)n1
IC50 (HFL1 [1]): 50 µM

SMILES: Cc1cc(=O)n(-c2cnc(N3CCC(Oc4cccc(F)c4)CC3)c(Cl)c2)c(C)n1
IC50 (HFL1 [1]): 70 µM

half-life [2]: 404 min
AUC(0-t) [3]: 1450 ng·h/mL
AUC(0-inf) [4]: 3260 ng·h/mL
clearance [5]: 10.8 mL/min/kg
half-life [6]: 316 min
AUC(0-t) [7]: 1550 ng·h/mL
AUC(0-inf) [8]: 3410 ng·h/mL
SMILES: Cc1cc(=O)n(-c2ccc(N3CCC(COc4cccc(F)c4)CC3)c(Cl)c2)c(C)n1
IC50 (HFL1 [1]): 50 µM

SMILES: Cc1cc(=O)n(-c2cnc(N3CCC(Cc4cccc(F)c4)CC3)c(Cl)c2)c(C)n1
IC50 (HFL1 [1]): 60 µM

SMILES: Cc1cc(=O)n(-c2ccc(N3CCC(Cc4ccc5ccccc5c4)CC3)c(Cl)c2)c(C)n1
IC50 (HFL1 [1]): 90 µM

SMILES: Cc1cc(=O)n(-c2ccc(N3CCC(Cc4cccc(F)c4)CC3)cn2)c(C)n1
IC50 (HFL1 [1]): 130 µM

half-life [6]: 258 min
AUC(0-t) [7]: 32600 ng·h/mL
AUC(0-inf) [8]: 33500 ng·h/mL
half-life [9]: 258 min
AUC(0-t) [10]: 7130 ng·h/mL
AUC(0-inf) [11]: 7290 ng·h/mL
clearance [12]: 1.67 mL/min/kg
Tmax [13]: 30 min
Cmax [14]: 4720 ng/mL
bioavailability [15]: 92%
SMILES: Cc1cc(=O)n(-c2ccc(N3CCOCC3)c(F)c2)c(C)n1
IC50 (HFL1 [1]): 6540 µM

SMILES: C=CCc1ccccc1OC1CCN(c2ccc(-n3c(C)nc(C)cc3=O)cc2Cl)CC1
IC50 (HFL1 [1]): 70 µM

SMILES: Cc1cc(=O)n(-c2ccc(N3CCC(Oc4cccc(F)c4)CC3)c(F)c2)c(C)n1
IC50 (HFL1 [1]): 110 µM

SMILES: Cc1cc(=O)n(-c2ccc(N3CCC(Cc4ccc(F)cc4)CC3)c(F)c2)c(C)n1
IC50 (HFL1 [1]): 110 µM

half-life [2]: 316 min
AUC(0-t) [3]: 1110 ng·h/mL
AUC(0-inf) [4]: 1130 ng·h/mL
clearance [5]: 29.8 mL/min/kg
half-life [6]: 313 min
AUC(0-t) [7]: 1560 ng·h/mL
AUC(0-inf) [8]: 1600 ng·h/mL
SMILES: Cc1cc(=O)n(-c2ccc(N3CCC(Cc4cccc5ccccc45)CC3)c(F)c2)c(C)n1
IC50 (HFL1 [1]): 60 µM

SMILES: Cc1cc(=O)n(-c2ccc(N3CCC(Cc4cccc(F)c4)CC3)c(Cl)c2)c(C)n1
IC50 (HFL1 [1]): 60 µM

SMILES: Cc1cc(=O)n(-c2ccc(N3CCC(Cc4ccccc4Cl)CC3)c(Cl)c2)c(C)n1
IC50 (HFL1 [1]): 70 µM

half-life [2]: 24 min
AUC(0-t) [3]: 649 ng·h/mL
AUC(0-inf) [4]: 650 ng·h/mL
clearance [5]: 53.3 mL/min/kg
Cmax [19]: 1010 ng/mL
Tmax [20]: 18 min
Cmax [21]: 5070 ng/mL
half-life [22]: 24 min
AUC(0-t) [23]: 3460 ng·h/mL
AUC(0-inf) [24]: 3460 ng·h/mL
bioavailability [25]: 107%
SMILES: Cc1ccc(=O)n(-c2ccccc2)c1 [PIRFENIDONE]
Activity (HFL1 [16]): 83.71%
IC50 (HFL1 [1]): 9150 µM
Activity (HFL1 [17]): Active
Activity (HFL1 [18]): Active
Activity (Rattus norvegicus): Active

half-life [2]: 492 min
AUC(0-t) [3]: 2190 ng·h/mL
AUC(0-inf) [4]: 2400 ng·h/mL
clearance [5]: 13.8 mL/min/kg
half-life [6]: 505 min
AUC(0-t) [7]: 5690 ng·h/mL
AUC(0-inf) [8]: 6360 ng·h/mL
SMILES: Cc1cc(=O)n(-c2ccc(N3CCC(Cc4cc(F)c(F)c(F)c4)CC3)c(Cl)c2)c(C)n1
IC50 (HFL1 [1]): 60 µM

SMILES: Cc1cccc(CC2CCN(c3ccc(-n4c(C)nc(C)cc4=O)cc3F)CC2)c1
IC50 (HFL1 [1]): 100 µM

SMILES: Cc1cc(=O)n(-c2ccc(N3CCC(Nc4cccc(C(F)(F)F)c4)CC3)c(Cl)c2)c(C)n1
IC50 (HFL1 [1]): 60 µM

SMILES: Cc1cc(=O)n(-c2ccc(N3CCC(Cc4cccc5cccnc45)CC3)c(Cl)c2)c(C)n1
IC50 (HFL1 [1]): 120 µM
